# Where two headings read alike, the source gives them in different places.
# Tests used:
# Assay type in all cases: in vitro ADME
# CYP1A2 [1] = molecular target: T1, CYP1A2 (Homo sapiens, UniProt P05177); assay: biochemical
# T1 sequence (P05177 1-516): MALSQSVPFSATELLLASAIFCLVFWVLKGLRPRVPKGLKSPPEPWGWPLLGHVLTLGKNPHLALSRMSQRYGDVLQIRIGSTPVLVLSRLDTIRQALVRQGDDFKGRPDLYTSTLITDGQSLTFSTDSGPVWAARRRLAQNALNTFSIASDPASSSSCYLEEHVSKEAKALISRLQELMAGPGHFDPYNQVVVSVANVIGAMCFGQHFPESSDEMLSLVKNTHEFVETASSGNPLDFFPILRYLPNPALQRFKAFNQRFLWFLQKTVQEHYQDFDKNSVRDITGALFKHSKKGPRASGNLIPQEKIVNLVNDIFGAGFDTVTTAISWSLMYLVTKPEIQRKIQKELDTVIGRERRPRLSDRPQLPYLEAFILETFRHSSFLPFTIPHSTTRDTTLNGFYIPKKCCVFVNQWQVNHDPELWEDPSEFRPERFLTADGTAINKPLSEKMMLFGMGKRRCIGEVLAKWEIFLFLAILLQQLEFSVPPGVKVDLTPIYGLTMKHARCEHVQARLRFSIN
# CYP2C9 = CYP2C9 (Homo sapiens, UniProt P11712); assay: CYP2C9 inhibition in human liver microsomes
# Method in brief: (§1)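 Pooled human liver microsomes were incubated with standard CYP-selective substrates, with and without test compound at 0.03–100 μM. Standard selective inhibitors for each isoform ran in parallel as positive controls. Read-out was IC50. For CYP3A4 only, time-dependent inhibition was also tested after 30 min preincubation, using midazolam and testosterone as substrates.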
# OCT1 [2] = molecular target: T2, OCT1 (Homo sapiens, UniProt O15245); assay: Cellular uptake in OCT1-transfected HEK cells; conditions: not affected by decynium-22
# T2 sequence (O15245 1-554): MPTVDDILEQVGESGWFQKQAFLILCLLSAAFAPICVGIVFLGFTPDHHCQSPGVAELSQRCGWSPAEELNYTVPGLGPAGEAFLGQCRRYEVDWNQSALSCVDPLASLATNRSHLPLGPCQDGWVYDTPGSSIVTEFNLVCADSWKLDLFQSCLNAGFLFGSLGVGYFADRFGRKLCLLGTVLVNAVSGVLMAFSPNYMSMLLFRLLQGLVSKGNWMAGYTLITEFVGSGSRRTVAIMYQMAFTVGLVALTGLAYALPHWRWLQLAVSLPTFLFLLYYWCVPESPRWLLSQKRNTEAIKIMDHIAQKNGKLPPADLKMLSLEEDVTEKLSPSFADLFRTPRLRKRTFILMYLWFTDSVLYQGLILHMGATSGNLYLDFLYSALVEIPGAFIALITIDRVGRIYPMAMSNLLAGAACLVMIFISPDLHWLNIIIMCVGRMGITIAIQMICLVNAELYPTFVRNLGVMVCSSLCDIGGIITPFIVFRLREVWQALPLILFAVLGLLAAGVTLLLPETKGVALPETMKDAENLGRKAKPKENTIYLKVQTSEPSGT
# Method in brief: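 Cellular uptake of test compound was measured in HEK cells transfected to overexpress OATP1B1, OATP1B3 or OCT1. Vector-control cells were run in parallel. Standard inhibitors and probe substrates were included; decynium-22 served as OCT1 inhibitor, rifamycin as OATP inhibitor.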
# CYP3A4 = CYP3A4 (Homo sapiens, UniProt P08684); assay: CYP3A4 inhibition in human liver microsomes
# Method in brief: as §1
# CYP2D6 = CYP2D6 (Homo sapiens, UniProt P10635); assay: CYP2D6 inhibition in human liver microsomes
# Method in brief: as §1
# OCT1 [3] = molecular target: T2, OCT1; assay: OCT1 uptake inhibition in transfected HEK cells
# Method in brief: (§2)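 HEK cells overexpressing NTCP, OAT1, OAT3, OATP2B1, OCT1 or OCT2 were incubated with probe substrate. Pairs were estrone 3-sulfate/cyclosporin A (NTCP), PAH/probenecid (OAT1), furosemide/probenecid (OAT3), estrone 3-sulfate/glibenclamide (OATP2B1), 3H-MPP+/decynium 22 (OCT1) and 3H-MPP+/imipramine (OCT2). IC50 was determined with and without test compound, at ≤50 µM for the parent and ≤10 µM for the metabolite.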
# OAT3 = OAT3 (Homo sapiens, UniProt Q8TCC7); assay: OAT3 uptake inhibition in transfected HEK cells
# Method in brief: as §2
# P-gp = P-gp (Homo sapiens, UniProt P08183); assay: P-gp inhibition in Caco-2 cells
# Method in brief: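 Efflux transporter inhibition in Caco-2 monolayers. Test compound at 0.25–60 μM. Probe/reference-inhibitor pairs were digoxin/cyclosporin A (P-gp) and cladribine/Ko143 (BCRP). Probe transport was measured with and without test compound, and IC50 was derived from that inhibition.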
# NTCP = NTCP (Homo sapiens, UniProt Q14973); assay: NTCP uptake inhibition in transfected HEK cells
# Method in brief: as §2
# CYP2C19 = CYP2C19 (Homo sapiens, UniProt P33261); assay: CYP2C19 inhibition in human liver microsomes
# Method in brief: as §1
# MATE1 = MATE1 (Homo sapiens, UniProt Q96FL8); assay: MATE1 inhibition in transfected HEK cells
# Method in brief: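 HEK cells were transfected with MRP2, MATE1 or MATE2-K. Pairs were CDCF/benzbromarone (MRP2), metformin/cimetidine (MATE1) and metformin/pyrimethamine (MATE2-K). Probe transport was assessed with and without test compound, and IC50 was determined.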
# CYP1A2 [4] = conditions: primary human hepatocytes, three donors, 3 days dosing, 0.005–10 mg/l
# [5] = read-out: IC50, CYP3A4 (with pre-incubation), human liver microsomes, substrate midazolam, 30 min pre-incubation
# [6] = read-out: IC50, CYP3A4 (with pre-incubation), human liver microsomes, substrate testosterone, 30 min pre-incubation
# Sequence of CYP3A4 (P08684 whole entry): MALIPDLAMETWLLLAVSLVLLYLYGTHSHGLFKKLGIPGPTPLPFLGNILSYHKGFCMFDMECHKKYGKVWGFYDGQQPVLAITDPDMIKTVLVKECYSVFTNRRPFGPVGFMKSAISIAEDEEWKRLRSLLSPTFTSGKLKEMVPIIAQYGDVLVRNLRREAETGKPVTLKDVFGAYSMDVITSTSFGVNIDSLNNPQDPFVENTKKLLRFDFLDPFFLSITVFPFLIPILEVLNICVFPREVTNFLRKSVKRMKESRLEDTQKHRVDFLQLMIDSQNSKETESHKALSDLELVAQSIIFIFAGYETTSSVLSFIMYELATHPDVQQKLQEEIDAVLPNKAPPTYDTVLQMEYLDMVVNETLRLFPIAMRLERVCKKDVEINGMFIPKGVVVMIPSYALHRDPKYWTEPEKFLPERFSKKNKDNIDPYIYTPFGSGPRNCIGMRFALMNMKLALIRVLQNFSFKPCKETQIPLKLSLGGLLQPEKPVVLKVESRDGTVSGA
# Sequence of CYP2D6 (P10635 whole entry): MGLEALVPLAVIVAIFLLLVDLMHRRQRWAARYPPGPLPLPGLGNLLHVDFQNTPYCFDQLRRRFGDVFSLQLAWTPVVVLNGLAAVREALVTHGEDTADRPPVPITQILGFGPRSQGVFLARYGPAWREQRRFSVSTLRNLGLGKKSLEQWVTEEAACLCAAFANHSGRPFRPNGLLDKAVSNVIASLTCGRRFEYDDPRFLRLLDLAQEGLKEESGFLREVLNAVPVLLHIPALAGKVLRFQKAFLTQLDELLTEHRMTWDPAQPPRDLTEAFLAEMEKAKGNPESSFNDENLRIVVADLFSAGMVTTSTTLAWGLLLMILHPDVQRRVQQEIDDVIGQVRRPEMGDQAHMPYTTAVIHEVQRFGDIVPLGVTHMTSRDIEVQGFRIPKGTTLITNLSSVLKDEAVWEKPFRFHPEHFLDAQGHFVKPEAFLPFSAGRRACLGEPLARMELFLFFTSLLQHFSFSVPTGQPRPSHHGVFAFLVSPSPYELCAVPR
# Sequence of CYP2C9 (P11712 whole entry, canonical isoform): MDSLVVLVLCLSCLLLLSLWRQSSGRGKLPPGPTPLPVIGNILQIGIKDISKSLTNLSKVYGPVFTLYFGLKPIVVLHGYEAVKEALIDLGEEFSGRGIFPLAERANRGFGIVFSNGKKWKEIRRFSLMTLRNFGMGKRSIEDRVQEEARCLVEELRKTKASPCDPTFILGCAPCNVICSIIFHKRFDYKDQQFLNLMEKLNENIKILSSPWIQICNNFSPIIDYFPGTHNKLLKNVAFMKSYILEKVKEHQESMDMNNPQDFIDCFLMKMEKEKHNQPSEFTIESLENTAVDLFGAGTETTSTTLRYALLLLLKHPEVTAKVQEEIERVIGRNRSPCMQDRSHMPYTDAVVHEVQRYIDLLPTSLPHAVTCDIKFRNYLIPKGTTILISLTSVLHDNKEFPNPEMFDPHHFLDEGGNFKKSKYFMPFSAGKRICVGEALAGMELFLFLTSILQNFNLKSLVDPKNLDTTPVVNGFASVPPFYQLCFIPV
# Sequence of CYP2C19 (P33261 whole entry): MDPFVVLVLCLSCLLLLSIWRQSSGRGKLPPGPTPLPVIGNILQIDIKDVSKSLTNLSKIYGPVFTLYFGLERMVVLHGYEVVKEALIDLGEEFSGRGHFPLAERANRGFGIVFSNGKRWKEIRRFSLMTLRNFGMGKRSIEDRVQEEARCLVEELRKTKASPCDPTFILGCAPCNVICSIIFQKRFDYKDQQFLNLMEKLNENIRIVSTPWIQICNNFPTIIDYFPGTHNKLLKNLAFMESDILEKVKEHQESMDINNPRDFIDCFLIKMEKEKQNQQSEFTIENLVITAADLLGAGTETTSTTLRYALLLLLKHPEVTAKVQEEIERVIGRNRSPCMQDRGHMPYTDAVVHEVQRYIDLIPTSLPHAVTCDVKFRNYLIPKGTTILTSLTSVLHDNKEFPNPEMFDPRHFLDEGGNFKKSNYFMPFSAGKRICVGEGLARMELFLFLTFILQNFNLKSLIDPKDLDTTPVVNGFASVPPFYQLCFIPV
# Sequence of OAT3 (Q8TCC7 whole entry): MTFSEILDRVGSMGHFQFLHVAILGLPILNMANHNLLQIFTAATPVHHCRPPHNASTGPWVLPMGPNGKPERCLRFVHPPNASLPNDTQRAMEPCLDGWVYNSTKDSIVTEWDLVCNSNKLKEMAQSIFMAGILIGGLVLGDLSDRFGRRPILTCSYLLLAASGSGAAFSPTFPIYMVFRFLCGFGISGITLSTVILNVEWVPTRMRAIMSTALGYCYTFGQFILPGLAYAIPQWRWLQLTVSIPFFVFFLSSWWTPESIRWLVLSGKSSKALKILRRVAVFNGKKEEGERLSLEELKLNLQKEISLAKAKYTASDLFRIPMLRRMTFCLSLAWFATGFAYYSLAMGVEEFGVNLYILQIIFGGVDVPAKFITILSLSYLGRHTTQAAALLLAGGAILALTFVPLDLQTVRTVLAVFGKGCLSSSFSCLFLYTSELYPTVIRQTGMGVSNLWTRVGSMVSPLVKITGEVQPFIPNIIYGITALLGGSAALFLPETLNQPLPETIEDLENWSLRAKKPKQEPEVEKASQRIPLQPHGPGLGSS
# Sequence of MATE1 (Q96FL8 whole entry): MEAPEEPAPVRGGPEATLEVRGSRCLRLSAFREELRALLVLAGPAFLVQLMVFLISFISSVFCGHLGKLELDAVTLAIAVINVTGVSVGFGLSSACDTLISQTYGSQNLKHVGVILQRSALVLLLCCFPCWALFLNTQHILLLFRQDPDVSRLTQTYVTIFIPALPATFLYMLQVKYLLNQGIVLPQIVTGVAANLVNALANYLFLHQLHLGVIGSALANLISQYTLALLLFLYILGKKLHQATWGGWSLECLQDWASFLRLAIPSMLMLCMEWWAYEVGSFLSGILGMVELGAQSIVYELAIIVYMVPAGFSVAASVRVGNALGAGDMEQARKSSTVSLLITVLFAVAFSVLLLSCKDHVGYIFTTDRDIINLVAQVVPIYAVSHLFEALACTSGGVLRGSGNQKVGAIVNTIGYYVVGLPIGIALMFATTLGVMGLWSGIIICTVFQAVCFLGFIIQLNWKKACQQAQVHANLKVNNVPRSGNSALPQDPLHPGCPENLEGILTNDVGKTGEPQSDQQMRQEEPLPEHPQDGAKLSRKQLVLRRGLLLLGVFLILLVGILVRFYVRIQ
# Sequence of P-gp (P08183 whole entry): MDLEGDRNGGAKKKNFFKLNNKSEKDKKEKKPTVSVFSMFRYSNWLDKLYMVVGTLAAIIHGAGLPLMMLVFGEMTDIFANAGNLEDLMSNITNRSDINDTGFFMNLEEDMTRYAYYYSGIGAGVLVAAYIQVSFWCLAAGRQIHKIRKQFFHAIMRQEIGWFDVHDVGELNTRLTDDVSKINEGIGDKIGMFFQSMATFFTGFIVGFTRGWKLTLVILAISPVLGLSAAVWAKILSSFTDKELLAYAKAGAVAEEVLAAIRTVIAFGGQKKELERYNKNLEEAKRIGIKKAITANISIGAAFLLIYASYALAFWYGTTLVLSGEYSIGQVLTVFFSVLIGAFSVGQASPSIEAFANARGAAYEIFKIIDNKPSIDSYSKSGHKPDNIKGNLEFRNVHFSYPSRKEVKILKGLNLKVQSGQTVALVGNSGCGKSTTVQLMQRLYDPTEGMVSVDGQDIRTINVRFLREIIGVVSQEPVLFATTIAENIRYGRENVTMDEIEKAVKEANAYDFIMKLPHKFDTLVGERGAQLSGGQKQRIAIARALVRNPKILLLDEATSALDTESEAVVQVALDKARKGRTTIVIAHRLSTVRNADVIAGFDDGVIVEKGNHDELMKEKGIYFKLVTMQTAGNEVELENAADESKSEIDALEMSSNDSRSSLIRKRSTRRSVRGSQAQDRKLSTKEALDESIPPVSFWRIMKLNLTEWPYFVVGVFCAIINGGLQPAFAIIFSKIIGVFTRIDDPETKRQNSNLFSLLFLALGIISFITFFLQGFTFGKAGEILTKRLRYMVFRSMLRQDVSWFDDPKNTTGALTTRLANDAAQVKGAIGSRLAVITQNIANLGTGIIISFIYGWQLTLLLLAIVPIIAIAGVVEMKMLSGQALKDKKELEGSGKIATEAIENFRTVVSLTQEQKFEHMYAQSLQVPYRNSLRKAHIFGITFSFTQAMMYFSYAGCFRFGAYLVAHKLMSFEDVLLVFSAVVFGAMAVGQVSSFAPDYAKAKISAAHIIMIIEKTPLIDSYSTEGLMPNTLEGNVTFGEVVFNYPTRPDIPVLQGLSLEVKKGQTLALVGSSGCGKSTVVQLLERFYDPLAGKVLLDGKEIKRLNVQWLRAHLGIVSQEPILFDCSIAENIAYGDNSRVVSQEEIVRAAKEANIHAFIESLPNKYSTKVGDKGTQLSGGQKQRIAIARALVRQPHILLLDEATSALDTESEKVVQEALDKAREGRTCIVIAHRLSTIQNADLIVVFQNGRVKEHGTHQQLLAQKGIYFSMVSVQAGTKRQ
# Sequence of NTCP (Q14973 whole entry): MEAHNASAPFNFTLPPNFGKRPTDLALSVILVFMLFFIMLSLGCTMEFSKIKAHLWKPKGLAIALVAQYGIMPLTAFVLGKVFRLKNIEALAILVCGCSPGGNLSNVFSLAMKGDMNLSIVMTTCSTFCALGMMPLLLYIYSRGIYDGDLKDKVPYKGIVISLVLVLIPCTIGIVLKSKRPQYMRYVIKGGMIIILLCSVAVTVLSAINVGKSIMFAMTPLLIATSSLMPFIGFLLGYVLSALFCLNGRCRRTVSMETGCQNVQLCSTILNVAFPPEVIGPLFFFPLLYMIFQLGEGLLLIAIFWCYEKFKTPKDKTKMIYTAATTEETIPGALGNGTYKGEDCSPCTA
smiles,measurement,setting,value
"CC(O)c1cc(C(=O)N[C@@H](C)Cn2ccc(-c3ccc(C#N)c(Cl)c3)n2)[nH]n1 (some centres unmarked) [Darolutamide, darolutamide]",IC50,CYP1A2 [1],> 100 µM
same,IC50,CYP2C9,30.3 µM
same,uptake in OCT1-transfected HEK cells,OCT1 [2],no uptake
same,IC50,CYP3A4,> 100 µM
same,IC50,CYP3A4; [5],> 100 µM
same,IC50,CYP3A4; [6],> 100 µM
same,IC50,CYP2D6,81.9 µM
same,IC50,OCT1 [3],> 50 µM
same,IC50,OAT3,4.5 µM
same,IC50,P-gp,16.4 µM
same,IC50,NTCP,> 50 µM
same,IC50,CYP2C19,64.1 µM
same,IC50,MATE1,32.3 µM
"CC(=O)c1cc(C(=O)N[C@@H](C)Cn2ccc(-c3ccc(C#N)c(Cl)c3)n2)[nH]n1 [Keto-darolutamide, keto-darolutamide]",IC50,"CYP1A2 [1]; read-out: IC50, CYP1A2, human liver microsomes, substrate phenacetin",> 100 µM
same,IC50,"CYP2C9; read-out: IC50, CYP2C9, human liver microsomes, substrate diclofenac",9.6 µM
same,uptake in OCT1-transfected HEK cells,OCT1 [2],no uptake
same,IC50,CYP3A4; [5],> 50 µM
same,IC50,CYP3A4; [6],> 50 µM
same,IC50,"CYP3A4; read-out: IC50, CYP3A4, human liver microsomes, substrate midazolam",> 50 µM
same,IC50,"CYP3A4; read-out: IC50, CYP3A4, human liver microsomes, substrate testosterone",> 50 µM
same,IC50,"CYP2D6; read-out: IC50, CYP2D6, human liver microsomes, substrate bufuralol",51.9 µM
same,IC50,"OCT1 [3]; read-out: IC50, OCT1, HEK cells, substrate 3H-MPP+, reference decynium 22",> 10 µM
same,IC50,"OAT3; read-out: IC50, OAT3, HEK cells, substrate furosemide, reference probenecid",> 2 µM
same,maximal fold induction of CYP1A2,CYP1A2 [4],< 2 fold
same,IC50,"CYP2C19; read-out: IC50, CYP2C19, human liver microsomes, substrate S-mephenytoin",39.5 µM
same,IC50,"MATE1; read-out: IC50, MATE1, HEK cells, substrate metformin, reference cimetidine",> 10 µM

# Reference: article PMC6828636 (European Journal of Drug Metabolism and Pharmacokinetics, 2019)
